Assay results published in PubChem BioAssay.
Results filed as inconclusive are left out.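 How the source made its calls, unless noted: active means viability increase at or above a cutoff of the median across tested compounds plus 3 SD (cut at about 8.5% in these data, passing the limit was not always enough); inconclusive means some gains above the cutoff, reason not given; inactive means the rest.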

Legend:
[1] = S. cerevisiae growth inhibition in permissive medium (OD615), pilot counter-assay for S. cerevisiae lifespan shortening project, permissive growth control (AID 705;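 active means growth inhibition above 25% in both replicates, a cutoff set 3 SD above the mean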); conditions: OD615, 24 h, at 10 µM, hits give high values
Procedure, shortened: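 Material: engineered DeaD yeast; compound dosing: one dose 10 µM, DMSO 0.25% final; measure: yeast growth inhibition indicated by reduced 24 h OD615; detection: OD615 turbidity read; incubation: cells pre-grown 4 h, then 24 h compound exposure, 30 °C humidified; medium: permissive synthetic complete medium with raffinose and galactose carbon sources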

[2] = S. cerevisiae growth inhibition in restrictive medium, OD615, pilot screen, restrictive growth control, yeast lifespan reduction project (AID 706;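 active means growth inhibition above a set limit, 3 SD over mean compound inhibition, in both replicates, cut at about 43% in these data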;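 further: modified DeaD lifespan yeast strain shifted to restrictive glucose medium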); conditions: OD615, 48 h, at 10 µM, hits give high values
Procedure, shortened: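 material = engineered S. cerevisiae DeaD strain | medium = glucose-based CSMM-D restrictive medium | times = 4 h pre-incubation, 48 h exposure at 30 °C | technique = OD615 absorbance reading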

[3] = doxorubicin toxicity protection in MRP-1 cells – H69AR cells, CellTiter-Glo, duplicate, MRP-1 activator project, pilot screen (AID 807); conditions: H69AR viability with doxorubicin, CellTiter-Glo luminescence; at 10 µM; hits give high values;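 further: compound pretreatment 18-22 h then 72 h combined with doxorubicin; 0% = doxorubicin alone and 100% = vehicle without doxorubicin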
[4] = viability of HCT116 without oncogenic beta-catenin – human colon tumor cells, pilot screen (AID 823;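 active means cell viability at or below a set limit in both duplicate runs, the limit being the all-compound median minus 4 SD, cut at about 23% in these data, passing the limit was not always enough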;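 further: 0% = wells killed by 20 µM Hyamine and 100% = untreated DMSO cell wells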); conditions: HCT116 beta-catenin knockout viability, CellTiter-Glo, 60 h; at 10 µM; hits give low values
[5] = viability of PTEN-null HCT116 cells – cell-based, HCT116 clonal line, CellTiter-Glo, pilot screen (AID 824;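 active means viability at or below 27.92% in each of two runs, the all-compound median minus 4 SD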;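 further: 0% = 20 µM Hyamine control and 100% = vehicle cell control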); conditions: HCT116 PTEN-deleted viability, 60 h, at 10 µM, hits give low values
[6] = RAM pathway blockade in budding yeast – dse1pr::URA3 reporter, 5-FOA selection, pilot screen (AID 869;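 active means inhibition over a set limit, the all-compound mean plus 3 SD, in both replicate runs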;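 further: 0% = DMSO wells with no growth and 100% = 10 µM 1-NA-PP1 with full growth; RAM network block rescues cells from 5-FOA so hits raise OD615 growth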); conditions: S. cerevisiae dse1pr::URA3 5-FOA growth, OD615, 2 d; at 10 µM; hits give high values; strain carries analog-sensitive mutant Cbk1 kinase
[7] = RAM signaling pathway blockade in yeast – S. cerevisiae, Pdr1DBD-CYC8 efflux-inhibited sensitized strain, primary screen (AID 1298;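 active means RAM network inhibition above 8.4% in each of two replicates, 3 SD over the compound average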;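 further: 0% = DMSO untreated cells without growth and 100% = 10 µM 1-NA-PP1 full growth; higher means more yeast growth rescued from 5-FOA killing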); conditions: S. cerevisiae cbk1-as DSE1-URA3 strain, 5-FOA growth OD615, 2 d; at 50 µM; hits give high values

Cc1nn(-c2ccccc2)c(C)c1NC(=O)Cc1cccs1
inactive: growth inhibition [1] -10.7% | growth inhibition [2] -4.28% | viability increase [3] -2.07% | viability [4] 95.2% | viability [5] 92.1% | inhibition [6] 1.18% | RAM network inhibition [7] 1.1%

Cc1ccc2nc(NC(=O)C3CCN(S(=O)(=O)c4ccc5c(c4)oc(=O)n5C)CC3)sc2c1
inactive: growth inhibition [1] -5.8% | growth inhibition [2] -24.5% | viability increase [3] 1.75% | viability [4] 82.2% | viability [5] 88.9% | inhibition [6] 1.54% | RAM network inhibition [7] 9.3%

CN1CCN(CCCNC(=O)c2cn(C)c3ccc(S(=O)(=O)N(C)C)cc3c2=O)CC1
inactive: growth inhibition [1] -0.94% | growth inhibition [2] 2.12% | viability increase [3] -0.23% | viability [4] 103% | viability [5] 103% | inhibition [6] -0.355% | RAM network inhibition [7] 5.1%

CCOC(=O)N1CCC(NC(=O)c2ccc(NC(=O)C3CCCO3)cc2)CC1 (stereo not drawn)
inactive: growth inhibition [1] -10.8% | growth inhibition [2] -9.25% | viability increase [3] 0.49% | viability [4] 97.8% | viability [5] 105% | inhibition [6] 1.09% | RAM network inhibition [7] -0.36%

Cc1ccc(-c2ccc(CCC(=O)O)n2CC(=O)O)cc1
inactive: growth inhibition [1] -3.08% | growth inhibition [2] -11.2% | viability increase [3] -1.34% | viability [4] 98.7% | viability [5] 107% | inhibition [6] 1.36% | RAM network inhibition [7] 1.3%

CCOC(=O)C1=C(O)/C(=C/N(C)C)N=C1C
inactive: growth inhibition [1] 4.34% | growth inhibition [2] 5.5% | viability increase [3] -0.31% | viability [4] 103% | viability [5] 106% | inhibition [6] 3.19% | RAM network inhibition [7] 0.56%

COc1cccc(-c2nc(C(N)=O)c3[nH]c(=O)n(-c4ccccc4)c3n2)c1OC
inactive: growth inhibition [1] -8.87% | growth inhibition [2] -8.02% | viability increase [3] -4.58% | viability [4] 99.4% | viability [5] 95.9% | inhibition [6] 3.04% | RAM network inhibition [7] -0.2%

COC(=O)c1cc(-c2ccc3c(c2)OCO3)nc2ccccc12
inactive: growth inhibition [1] -14.1% | growth inhibition [2] -4.56% | viability increase [3] -0.1% | viability [4] 73.6% | viability [5] 76.3% | inhibition [6] 3.49% | RAM network inhibition [7] 8.14%

CC(=O)NCC(=O)NC1(C(=O)NC2CCCC2)CCCCC1
inactive: growth inhibition [1] -1.73% | growth inhibition [2] -24.5% | viability increase [3] -0.35% | viability [4] 97.8% | viability [5] 99.6% | inhibition [6] 4.11% | RAM network inhibition [7] 2.03%

Cc1nc2ccccc2c2oc(C(=O)Nc3ccc4c(c3)OCCO4)cc12
inactive: growth inhibition [1] 6.06% | growth inhibition [2] 10.4% | viability increase [3] -1.19% | viability [4] 87.7% | viability [5] 95.3% | inhibition [6] -0.63% | RAM network inhibition [7] 8.55%

CC(=O)Nc1ccc(S(=O)(=O)NC2=NCN(CCOC(=O)c3ccccc3)CN2)cc1
inactive: growth inhibition [1] -3.64% | growth inhibition [2] 5.12% | viability increase [3] -1.37% | viability [4] 92.7% | viability [5] 93.6% | inhibition [6] 1.29% | RAM network inhibition [7] 1.02%

CSc1cc(/C=N/O)c(SC)s1
inactive: growth inhibition [1] -6.62% | growth inhibition [2] 1.13% | viability increase [3] -3.3% | viability [4] 97.3% | viability [5] 95.9% | inhibition [6] 0.395% | RAM network inhibition [7] -1.95%

Cc1cc(NC(=O)CSCCc2ccncc2)no1
inactive: growth inhibition [1] -9.54% | growth inhibition [2] -5.15% | viability increase [3] -0.06% | viability [4] 99.7% | viability [5] 105% | inhibition [6] 0.675% | RAM network inhibition [7] 1.27%

Cc1cc(N2CCOCC2)nc(NCc2ccccc2)n1
inactive: growth inhibition [1] 3.04% | growth inhibition [2] -5.48% | viability increase [3] -3.86% | viability [4] 72% | viability [5] 64.8% | inhibition [6] 1.17% | RAM network inhibition [7] 4.85%

O=C1c2ccccc2C(=O)N1CCC(=O)N1CCCc2ccccc21
inactive: growth inhibition [1] -19.9% | growth inhibition [2] -13.7% | viability increase [3] -0.26% | viability [4] 93.8% | viability [5] 96.8% | inhibition [6] 2.32% | RAM network inhibition [7] 7.36%

CCSc1nnc(NC(=O)CCn2c(=O)oc3ccccc32)s1
inactive: growth inhibition [1] -3.29% | growth inhibition [2] -6.38% | viability increase [3] -0.78% | viability [4] 102% | viability [5] 103% | inhibition [6] 0.22% | RAM network inhibition [7] 9.53%

Nc1nc(N2CCOCC2)nc(N(c2ccccc2)c2ccccc2)n1
inactive: growth inhibition [1] -17.1% | growth inhibition [2] -9.3% | viability increase [3] -1.89% | viability [4] 107% | viability [5] 92.4% | inhibition [6] 1.93% | RAM network inhibition [7] 1.9%

O=C(CN1C2=NCCCN2c2ccccc21)c1cccs1
inactive: growth inhibition [1] 1.83% | growth inhibition [2] -10.1% | viability increase [3] -3.27% | viability [4] 95.7% | viability [5] 92.1% | inhibition [6] 0.695% | RAM network inhibition [7] 4.72%

O=C(Nc1nc2c(Cl)ccc(Cl)c2s1)c1ccco1
inactive: growth inhibition [1] -22% | growth inhibition [2] -3.32% | viability increase [3] -6.22% | viability [4] 90.1% | viability [5] 85.2% | inhibition [6] 1.41% | RAM network inhibition [7] 2.84%

CCOCCCNC(=O)C(c1ccc(C)cc1)N1CCOCC1 (stereo not drawn)
inactive: growth inhibition [1] -11.9% | growth inhibition [2] 2.48% | viability increase [3] -3.18% | viability [4] 93.2% | viability [5] 102% | inhibition [6] 1.84% | RAM network inhibition [7] 1.62%

O=C(CN1CCN(Cc2ccc(Cl)cc2)C1=O)NCCN1CCCC1
inactive: growth inhibition [1] 1.2% | growth inhibition [2] 9.72% | viability increase [3] -0.85% | viability [4] 107% | viability [5] 96.7% | inhibition [6] 1.54% | RAM network inhibition [7] 1.2%

CCOC(=O)Nc1ccc2c(c1)N(C(=O)N(CC)CC)c1ccccc1CC2
inactive: growth inhibition [1] -8.36% | growth inhibition [2] -26.2% | viability increase [3] -3.07% | viability [4] 71.6% | viability [5] 71.3% | inhibition [6] 2.9% | RAM network inhibition [7] 2.11%

CC(=O)CCC(=O)NCCc1ccccc1F
inactive: growth inhibition [1] -5.29% | growth inhibition [2] 9.55% | viability increase [3] 0.02% | viability [4] 94.8% | viability [5] 97.2% | inhibition [6] 0.02% | RAM network inhibition [7] 0.25%

O=C(NCCc1ccc(Cl)cc1)c1nnc(Cc2ccc(Cl)cc2)o1
inactive: growth inhibition [1] -3.81% | growth inhibition [2] 3.52% | viability increase [3] 0.2% | viability [4] 103% | viability [5] 103% | inhibition [6] 2.82% | RAM network inhibition [7] 7.52%
